Screening data from PubChem BioAssay.
In the library only some 2.2% were active in any assay of this set; here they are far more common.
C2C12 statin – suppressors of statin myotoxicity in C2C12 myotubes, primary screen, cell-based, single point, plate reader; C2C12 myotubes + simvastatin, ATP luminescence, 48 h; scaled: DMSO 0, geranylgeraniol control 100; rescue of ATP level, % at 7.49 µM; 330,000 compounds, 0.78% hits; AID 602340, 2012;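 active = mean ATP rescue above about 67%, or every replicate alone reaching that limit, limit read from the data, passing the limit was not always enough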;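 note: myotubes were challenged with 10 µM simvastatin during compound exposure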
E-selectin induc – E-selectin induction in HUVECs, primary screen, imaging, HUVEC, immunofluorescence imaging, single point; 260,000 compounds, 0.37% hits; activation, % at 7.58 µM; normalized: neutral wells 0, TNF-alpha wells 100;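 active = mean E-selectin-positive cell signal at least 10% of the positive control, reached in at least 60% of replicates, without over 20% cell loss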
Target sequence (P16581 whole entry, looked up): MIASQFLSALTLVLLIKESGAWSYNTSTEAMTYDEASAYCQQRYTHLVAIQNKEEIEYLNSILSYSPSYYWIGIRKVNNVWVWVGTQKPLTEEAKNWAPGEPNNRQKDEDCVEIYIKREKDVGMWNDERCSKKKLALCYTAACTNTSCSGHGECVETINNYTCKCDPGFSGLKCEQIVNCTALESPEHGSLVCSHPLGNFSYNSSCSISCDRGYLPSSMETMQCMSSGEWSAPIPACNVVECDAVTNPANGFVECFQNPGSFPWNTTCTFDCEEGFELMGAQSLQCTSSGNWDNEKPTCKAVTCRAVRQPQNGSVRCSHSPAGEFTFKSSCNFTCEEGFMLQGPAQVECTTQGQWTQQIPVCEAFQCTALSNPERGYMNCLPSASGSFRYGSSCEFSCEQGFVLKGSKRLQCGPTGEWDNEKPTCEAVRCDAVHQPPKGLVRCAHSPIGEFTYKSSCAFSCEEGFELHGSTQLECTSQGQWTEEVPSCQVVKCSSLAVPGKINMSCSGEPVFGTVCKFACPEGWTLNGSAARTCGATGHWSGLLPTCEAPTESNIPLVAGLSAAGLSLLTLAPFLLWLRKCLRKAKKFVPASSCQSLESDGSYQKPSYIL
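Test system: HUVEC | Signal: Immunofluorescence imaging | Read-out: Percent E-selectin-positive cells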
DENV2 CPE rescue – inhibitors of DENV2 cytopathic effect, primary screen, cell-based, plate reader, single concentration. DENV2-infected cells, cytopathic effect rescue. CPE inhibition, % at 9.99 µM. 350,000 compounds, 1.7% hits. AID 651640, 2012; in the data active = CPE inhibition above about 20%, passing the limit was not always enough; tested in BHK-21 cells;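 note: 0% = median of neutral control wells and 100% = median of positive control wells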
* = called active by the depositor; ? = inconclusive; · = not tested or not shown.

SMILES	C2C12 statin	E-selectin induc	DENV2 CPE rescue
COc1ccccc1CN1C[C@@H](C)[C@H](OC)CN(C)C(=O)c2cc(NC(=O)Nc3ccccc3OC)ccc2OC[C@H]1C	-31	0	-1
Cc1ccccc1S(=O)(=O)N1CC[C@@H]2[C@H]1c1cc(-c3cccc(F)c3)ccc1N(C)[C@H]2CO	-51	0	22*
COc1ccc(NC(=O)Nc2ccc3c(c2)CC(=O)N([C@H](C)CO)C[C@H](C)[C@H](CN(C)S(=O)(=O)c2cn(C)cn2)O3)cc1	-1	·	27*
CCCCCCCC(=O)O	3	·	?
COc1ccc(NC(=O)Nc2ccc3c(c2)C(=O)N([C@@H](C)CO)C[C@H](C)[C@H](CN(C)C(=O)C2CCCCC2)OCCCC[C@H](C)O3)cc1	79*	0	6
O=C(Nn1c(C2CCC2)nc2ccccc2c1=O)C1CCC1	85*	·	·
Cc1cc(NC(=O)c2ccccc2F)n(C(C)(C)C)n1	·	34*	-4
Cc1ccc(NC2=C(Cl)C(=O)c3ccccc3C2=O)cc1	-495	2	83*
Cc1cc(=O)oc2cc(OCC(=O)NCCCN3CCCC3=O)c(Cl)cc12	9	·	0
COc1cc2c(c(OC)c1OC)[C@@]1(c3ccccc3)CCCC[C@H]1[C@@H]2NC(=O)C(F)(F)F	·	3	24*
C[C@H]1CN([C@@H](C)CO)C(=O)Cc2cc(NS(=O)(=O)c3ccc(F)cc3)ccc2O[C@@H]1CN(C)S(=O)(=O)c1ccc(Cl)cc1	13	60*	17
COc1ccc(-c2cc(C(F)F)n3ncc(C(=O)N4CCc5ccccc5C4)c3n2)cc1	-4	0	-2
COc1ccc(S(=O)(=O)N(C)C[C@@H]2Oc3ccc(NC(=O)C4CCCCC4)cc3C(=O)N([C@H](C)CO)C[C@@H]2C)cc1	-18	0	-6
CCOC(=O)[C@@H]1[C@H]2COc3ccc(Br)cc3[C@@H]2N2C(=O)N(c3cccc(Cl)c3)C(=O)[C@]12C	-12	0	-4
COc1ccc(CN(C)C[C@H]2OCCCC[C@@H](C)Oc3ccc(NS(=O)(=O)c4ccc(OC)cc4)cc3C(=O)N([C@@H](C)CO)C[C@@H]2C)cc1	·	0	?
C[C@@H](O)C#Cc1ccc2c(c1)O[C@@H](CN(C)C(=O)CN(C)C)[C@@H](C)CN([C@@H](C)CO)S2(=O)=O	6	0	-13
CCC(=O)Nc1ccc2c(c1)C(=O)N(C)C[C@@H](OC)[C@@H](C)CN(Cc1ccccc1)[C@H](C)CO2	18	0	5
CCNC(=O)[C@@H]1[C@@H](CO)[C@@H]2Cn3c(ccc(/C=C/c4ccccc4)c3=O)[C@@H]2N1C(C)=O	13	-2	62*
COCC(=O)N1CCCCN2[C@@H](CO)[C@@H](c3ccc(-c4ccc(C)cc4)cc3)[C@@H]2C1	8	0	66*
CC=Cc1ccc2n(c1=O)C[C@@H]1[C@@H](CO)[C@H](C(=O)NCC3CC3)[C@H]2N1C(=O)CC (mixture of isomers)	6	0	0
CCCNC(=O)Nc1ccc2c(c1)OC[C@H](C)N(Cc1ccc(-c3ccccn3)cc1)C[C@@H](C)[C@@H](OC)CN(C)C2=O	-10	0	11
CC(C)C#Cc1cnc2c(c1)C(=O)N([C@H](C)CO)C[C@@H](C)[C@H](CN(C)S(=O)(=O)c1cn(C)cn1)O2	-7	0	-11
COc1ccc(NC(=O)N(C)C[C@H]2Oc3ccc(NC(=O)Cc4cn(C)c5ccccc45)cc3C(=O)N([C@@H](C)CO)C[C@@H]2C)cc1	·	-1	·
Cc1cccc(OCC(=O)Nc2cc(C)c(C)cc2O)c1	11	·	-4
C[C@@H]1CCCCO[C@H](CN(C)Cc2ccccc2)[C@@H](C)CN([C@H](C)CO)C(=O)c2cc(NC(=O)c3ccccc3)ccc2O1	-7	6	0
CCC(CC)C(=O)NC12CC3CC(CC(C3)C1)C2	89*	·	·
C[C@H](CO)N1C[C@H](C)[C@@H](CN(C)Cc2ccc(C(=O)O)cc2)OCCCC[C@H](C)Oc2ccc(NS(=O)(=O)c3ccc(Cl)cc3)cc2C1=O	·	0	?
CC1CCC(NC(=O)COC(=O)CSc2ccc(C(N)=O)cc2[N+](=O)[O-])CC1 (configuration not stated)	·	·	0
